target: T1, Interleukin-15 (Homo sapiens, UniProt P40933); test: Binding affinity to recombinant human IL-15 assessed as dissociation constant by SPR analysis; details: not given
Method in brief: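 IL-15 covalently immobilized on sensor chip; compounds flowed at increasing concentrations and binding monitored by surface plasmon resonance; Kd derived from direct interaction.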

T1 sequence (P40933 whole entry): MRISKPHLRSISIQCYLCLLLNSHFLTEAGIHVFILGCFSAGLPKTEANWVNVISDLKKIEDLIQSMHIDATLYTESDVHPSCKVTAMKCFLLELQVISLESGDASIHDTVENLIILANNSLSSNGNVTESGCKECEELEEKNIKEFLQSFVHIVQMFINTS

`Cn1c(Cc2n[nH]c(=O)c3ccccc23)nnc1SCCCCCCCC(=O)Nc1ccc(Cl)cc1Cl` was tested. Which Kd did it give?
The Kd was “Not Active”.

same assay, conditions: read-out: Kd

How did the Kd turn out when `Cn1c(Cc2nn(C)c(=O)c3ccccc23)nnc1SCCCCCCCC(=O)Nc1ccc(Cl)cc1Cl` was run?
Its Kd is 1.3 µM.

How did the Kd turn out when `Cn1c(Cc2nn(CCCO)c(=O)c3ccccc23)nnc1SCCCCCCCC(=O)Nc1ccc(Cl)cc1Cl` was run?
The Kd was 3.9 µM.

How did the Kd turn out when `Cn1c(Cc2nn(C)c(=O)c3ccccc23)nnc1SCCCCCCCC(=O)Nc1ccc(C(=O)c2ccccc2)cc1` was run?
Its Kd is 3.5 µM.

`Cn1nc(Cc2nnc(SCCCCCCCC(=O)Nc3ccc(Cl)cc3Cl)n2CCC=O)c2ccccc2c1=O` was tested. Which Kd did it give?
Its Kd is 5.9 µM.

With `Cn1nc(Cc2nnc(SCCCCCCCC(=O)Nc3ccc(Cl)cc3Cl)[nH]2)c2ccccc2c1=O` as the compound, how does the Kd read?
The Kd was 2.4 µM.

For `Cn1c(Cc2nn(CCC=O)c(=O)c3ccccc23)nnc1SCCCCCCCC(=O)Nc1ccc(Cl)cc1Cl`, which Kd is on record?
The Kd was 7.8 µM.

target: T1, Interleukin-15; test: Inhibition of IL-15-induced STAT5 phosphorylation in human NK92 cells incubated for 30 mins followed by IL-15 stimulation and measured after 1 hr by alphascreen assay; details: not given

Which IC50 does the source give for `Cn1c(Cc2nn(CCC=O)c(=O)c3ccccc23)nnc1SCC(=O)Nc1ccc(Cl)cc1Cl` here?
The IC50 was 20 µM.

With `CN(C)CCCn1nc(Cc2nnc(SCC(=O)Nc3ccc(Cl)cc3Cl)n2C)c2ccccc2c1=O` as the compound, how does the IC50 read?
Its IC50 is > 30 µM.

With `Cn1c(Cc2nn(C)c(=O)c3ccccc23)nnc1SCCCCCCCC(=O)Nc1ccc(Cl)cc1Cl` as the compound, how does the IC50 read?
Its IC50 is 0.19 µM.

`Cn1nc(Cc2nnc(SCC(=O)Nc3ccc(Cl)cc3Cl)n2CCC=O)c2ccccc2c1=O` was tested. Which IC50 did it give?
Its IC50 is 4.2 µM.

Which IC50 does the source give for `Cn1c(Cc2nn(CCCO[Si](C)(C)C(C)(C)C)c(=O)c3ccccc23)nnc1SCCCCCCCC(=O)Nc1ccc(Cl)cc1Cl` here?
Its IC50 is > 30 µM.

Which IC50 does the source give for `Cn1nc(Cc2nnc(SCC(=O)Nc3ccc(Cl)cc3Cl)n2CCC(=O)O)c2ccccc2c1=O` here?
Its IC50 is > 30 µM.

For `CCOC(CCn1c(Cc2nn(C)c(=O)c3ccccc23)nnc1SCC(=O)Nc1ccc(Cl)cc1Cl)OCC`, which IC50 is on record?
Its IC50 is > 30 µM.

With `Cn1c(Cc2nn(CCCO)c(=O)c3ccccc23)nnc1SCCCCCCCC(=O)Nc1ccc(Cl)cc1Cl` as the compound, how does the IC50 read?
The IC50 was > 30 µM.

`Cn1c(Cc2nn(C)c(=O)c3ccccc23)nnc1SCCCCCCCC(=O)Nc1ccc(C(=O)c2ccccc2)cc1` was tested. Which IC50 did it give?
Its IC50 is 0.05 µM.

How did the IC50 turn out when `Cn1c(Cc2nn(CCC(=O)O)c(=O)c3ccccc23)nnc1SCC(=O)Nc1ccc(Cl)cc1Cl` was run?
Its IC50 is > 30 µM.

With `CN(C)CCCn1c(Cc2nn(C)c(=O)c3ccccc23)nnc1SCCCCCCCC(=O)Nc1ccc(Cl)cc1Cl` as the compound, how does the IC50 read?
Its IC50 is > 30 µM.

For `Cn1nc(Cc2nnc(SCC(=O)Nc3ccc(Cl)cc3Cl)n2CCCO)c2ccccc2c1=O`, which IC50 is on record?
The IC50 was > 30 µM.

How did the IC50 turn out when `Cn1nc(Cc2nnc(SCCCCCCCC(=O)Nc3ccc(Cl)cc3Cl)n2CCC=O)c2ccccc2c1=O` was run?
Its IC50 is 0.71 µM.

For `CN(C)CCCn1nc(Cc2nnc(SCCCCCCCC(=O)Nc3ccc(Cl)cc3Cl)n2C)c2ccccc2c1=O`, which IC50 is on record?
The IC50 was > 30 µM.

With `Cn1nc(Cc2nnc(SCCCCCCCC(=O)Nc3ccc(Cl)cc3Cl)n2CCCO[Si](C)(C)C(C)(C)C)c2ccccc2c1=O` as the compound, how does the IC50 read?
The IC50 was > 30 µM.

With `Cn1nc(Cc2nnc(SCCCCCCCC(=O)Nc3ccc(Cl)cc3Cl)[nH]2)c2ccccc2c1=O` as the compound, how does the IC50 read?
Its IC50 is 0.28 µM.

With `Cn1c(Cc2n[nH]c(=O)c3ccccc23)nnc1SCCCCCCCC(=O)Nc1ccc(Cl)cc1Cl` as the compound, how does the IC50 read?
Its IC50 is 20 µM.

For `Cn1c(Cc2nn(CCC=O)c(=O)c3ccccc23)nnc1SCCCCCCCC(=O)Nc1ccc(Cl)cc1Cl`, which IC50 is on record?
The IC50 was 14.9 µM.

With `Cn1nc(Cc2nnc(SCCCCCCCC(=O)Nc3ccc(Cl)cc3Cl)n2CCC(=O)O)c2ccccc2c1=O` as the compound, how does the IC50 read?
The IC50 was 9.5 µM.

With `Cn1c(Cc2nn(C)c(=O)c3ccccc23)nnc1SCC(=O)Nc1ccc(Cl)cc1Cl` as the compound, how does the IC50 read?
The IC50 was 4.5 µM.

For `Cn1c(Cc2nn(CCC(=O)O)c(=O)c3ccccc23)nnc1SCCCCCCCC(=O)Nc1ccc(Cl)cc1Cl`, which IC50 is on record?
Its IC50 is > 30 µM.

With `Cn1nc(Cc2nnc(SCCCCCCCC(=O)Nc3ccc(Cl)cc3Cl)n2CCCO)c2ccccc2c1=O` as the compound, how does the IC50 read?
Its IC50 is > 30 µM.

target: Interleukin-2 (Homo sapiens, UniProt P60568); test: Inhibition of IL2-induced STAT5 phosphorylation in human NK92 cells incubated for 30 mins followed by IL-2 stimulation and measured after 1 hr by alphascreen assay; details: not given
Sequence (P60568 whole entry): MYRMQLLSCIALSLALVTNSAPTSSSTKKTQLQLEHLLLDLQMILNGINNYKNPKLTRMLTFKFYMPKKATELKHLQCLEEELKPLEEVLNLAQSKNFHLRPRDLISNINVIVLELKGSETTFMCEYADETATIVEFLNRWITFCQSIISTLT

`Cn1c(Cc2nn(CCC=O)c(=O)c3ccccc23)nnc1SCC(=O)Nc1ccc(Cl)cc1Cl` was tested. Which IC50 did it give?
The IC50 was > 30 µM.

How did the IC50 turn out when `CN(C)CCCn1nc(Cc2nnc(SCC(=O)Nc3ccc(Cl)cc3Cl)n2C)c2ccccc2c1=O` was run?
Its IC50 is > 30 µM.

Which IC50 does the source give for `Cn1c(Cc2nn(C)c(=O)c3ccccc23)nnc1SCCCCCCCC(=O)Nc1ccc(Cl)cc1Cl` here?
The IC50 was 0.35 µM.

With `Cn1nc(Cc2nnc(SCC(=O)Nc3ccc(Cl)cc3Cl)n2CCC=O)c2ccccc2c1=O` as the compound, how does the IC50 read?
The IC50 was 8.6 µM.

How did the IC50 turn out when `Cn1c(Cc2nn(CCCO)c(=O)c3ccccc23)nnc1SCC(=O)Nc1ccc(Cl)cc1Cl` was run?
Its IC50 is > 30 µM.

How did the IC50 turn out when `Cn1c(Cc2nn(CCCO[Si](C)(C)C(C)(C)C)c(=O)c3ccccc23)nnc1SCCCCCCCC(=O)Nc1ccc(Cl)cc1Cl` was run?
Its IC50 is > 30 µM.

With `Cn1nc(Cc2nnc(SCC(=O)Nc3ccc(Cl)cc3Cl)n2CCC(=O)O)c2ccccc2c1=O` as the compound, how does the IC50 read?
Its IC50 is > 30 µM.

For `CCOC(CCn1c(Cc2nn(C)c(=O)c3ccccc23)nnc1SCC(=O)Nc1ccc(Cl)cc1Cl)OCC`, which IC50 is on record?
The IC50 was > 30 µM.

With `Cn1c(Cc2nn(CCCO)c(=O)c3ccccc23)nnc1SCCCCCCCC(=O)Nc1ccc(Cl)cc1Cl` as the compound, how does the IC50 read?
Its IC50 is > 30 µM.

With `Cn1c(Cc2nn(C)c(=O)c3ccccc23)nnc1SCCCCCCCC(=O)Nc1ccc(C(=O)c2ccccc2)cc1` as the compound, how does the IC50 read?
Its IC50 is 0.08 µM.

`Cn1c(Cc2nn(CCC(=O)O)c(=O)c3ccccc23)nnc1SCC(=O)Nc1ccc(Cl)cc1Cl` was tested. Which IC50 did it give?
The IC50 was > 30 µM.

With `CN(C)CCCn1c(Cc2nn(C)c(=O)c3ccccc23)nnc1SCCCCCCCC(=O)Nc1ccc(Cl)cc1Cl` as the compound, how does the IC50 read?
Its IC50 is > 30 µM.

`Cn1nc(Cc2nnc(SCC(=O)Nc3ccc(Cl)cc3Cl)n2CCCO)c2ccccc2c1=O` was tested. Which IC50 did it give?
Its IC50 is > 30 µM.

Which IC50 does the source give for `Cn1c(Cc2nn(CCC3OCCO3)c(=O)c3ccccc23)nnc1SCC(=O)Nc1ccc(Cl)cc1Cl` here?
Its IC50 is > 30 µM.

Which IC50 does the source give for `Cn1nc(Cc2nnc(SCCCCCCCC(=O)Nc3ccc(Cl)cc3Cl)n2CCC=O)c2ccccc2c1=O` here?
The IC50 was 0.96 µM.

How did the IC50 turn out when `CN(C)CCCn1nc(Cc2nnc(SCCCCCCCC(=O)Nc3ccc(Cl)cc3Cl)n2C)c2ccccc2c1=O` was run?
The IC50 was > 30 µM.

`Cn1nc(Cc2nnc(SCCCCCCCC(=O)Nc3ccc(Cl)cc3Cl)n2CCCO[Si](C)(C)C(C)(C)C)c2ccccc2c1=O` was tested. Which IC50 did it give?
Its IC50 is > 30 µM.

Which IC50 does the source give for `Cn1nc(Cc2nnc(SCCCCCCCC(=O)Nc3ccc(Cl)cc3Cl)[nH]2)c2ccccc2c1=O` here?
The IC50 was 0.45 µM.

How did the IC50 turn out when `Cn1c(Cc2n[nH]c(=O)c3ccccc23)nnc1SCCCCCCCC(=O)Nc1ccc(Cl)cc1Cl` was run?
The IC50 was > 30 µM.

With `Cn1c(Cc2nn(CCC=O)c(=O)c3ccccc23)nnc1SCCCCCCCC(=O)Nc1ccc(Cl)cc1Cl` as the compound, how does the IC50 read?
The IC50 was 21.9 µM.

Which IC50 does the source give for `Cn1nc(Cc2nnc(SCCCCCCCC(=O)Nc3ccc(Cl)cc3Cl)n2CCC(=O)O)c2ccccc2c1=O` here?
Its IC50 is 14.3 µM.

For `Cn1c(Cc2nn(C)c(=O)c3ccccc23)nnc1SCC(=O)Nc1ccc(Cl)cc1Cl`, which IC50 is on record?
Its IC50 is 7.7 µM.

Which IC50 does the source give for `Cn1nc(Cc2nnc(SCCCCCCCC(=O)Nc3ccc(Cl)cc3Cl)n2CCCO)c2ccccc2c1=O` here?
The IC50 was > 30 µM.

From ChEMBL document CHEMBL4819118, “Rational modification, synthesis and biological evaluation of N-substituted phthalazinone derivatives designed to target interleukine-15 protein” (Bioorg Med Chem, 2021)
